According to the array DNA melting data of Ke et al. (doi:10.1101/2024.01.08.574731):

Tests used:
[1] = melting temperature; fluorescence melt of hairpins on a sequencing array, two-state fit, raised by 9.35 °C to match UV melts; details: sodium 0.088 M
Method in brief: (§1)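 With Cy3 and quencher oligos annealed, library hairpins on a sequenced MiSeq flow cell were imaged for Cy3 fluorescence in 50 mM Na-HEPES pH 8.0, 25 mM NaCl, in 2.5 °C steps up to 60 °C. Melting temperature and folding enthalpy were derived from bootstrapped two-state fits of signals normalised to pre-quench Cy3 and to control constructs. Four replicates were combined by inverse variance, with fitted temperatures raised by 9.35 °C to match UV melts.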

[2] = folding enthalpy; higher = less favourable; fluorescence melt of hairpins on a sequencing array, two-state fit; details: sodium 0.088 M
Method in brief: as §1

Row | Sequence | Tm [1] | folding enthalpy [2]
1 | GCCTAGCGAAAGCTGAGC ((..(((....)))..)) | 48.8 °C | -10.7 kcal/mol
2 | GATCCATTCTTGGATC ((((((....)))))) | 54 °C | -42.1 kcal/mol
3 | GCGGTACCGAAAGGTCGC (((..(((....)))))) | 55.4 °C | -26.3 kcal/mol
4 | GCCAAGCGAAAGCAAGGC (((..((....))..))) | 59.2 °C | -23.7 kcal/mol
5 | GCGCTTGGAAACAGGCGC ((((.((....)).)))) | 61.7 °C | -40.6 kcal/mol
6 | GCCAATGGAAACATCGGC (((.(((....))).))) | 44 °C | -28.9 kcal/mol
7 | GGACTGGGAAACCAGTTC (.(((((....))))).) | 50.6 °C | -28.6 kcal/mol
8 | GATCATCCTATGATC ((((((...)))))) | 48.3 °C | -33.1 kcal/mol
9 | GGACGCGAAAGCGTTTCC ((((((....)))..))) | 36.4 °C | -9.28 kcal/mol
10 | GATCGTGTGGACGATC ((((((....)))))) | 55.7 °C | -38 kcal/mol
11 | GTAAGCACGAAAGTGTAC (((..(((....)))))) | 27.9 °C | -9.4 kcal/mol
12 | GCGGAACGAAAGTTTCGC (((.(((....))).))) | 64.8 °C | -51.9 kcal/mol
13 | GATCGATAATCGATC ((((((...)))))) | 49.5 °C | -37.7 kcal/mol
14 | GTATAGCGAAAGCTTTAC (((.(((....))).))) | 40.9 °C | -22 kcal/mol
15 | GATCAGCTGCTGATC ((((((...)))))) | 50.7 °C | -47.7 kcal/mol
16 | GATCCCGCATGGGATC ((((((....)))))) | 68 °C | -32.9 kcal/mol
17 | GTTGAGCGAAAGCTAAC (((.(((....)))))) | 39.8 °C | -15.2 kcal/mol
18 | GATCGGGAGCCGATC ((((((...)))))) | 53.7 °C | -22 kcal/mol
19 | GCCCTGGGAAACTAGGGC (((((.(....).))))) | 55.3 °C | -44.5 kcal/mol
20 | GATCCGAATCCGGATC ((((((....)))))) | 55.8 °C | -38.5 kcal/mol
21 | GATCATTTGATGATC ((((((...)))))) | 46.6 °C | -38.2 kcal/mol
22 | GAGACCGAAAGGTTCCTC ((((((....)))..))) | 32 °C | -12.4 kcal/mol
23 | CAATGGAAACATTG (((((....))))) | 40.6 °C | -26 kcal/mol

Row | Sequence | Tm [1] | folding enthalpy [2]
24 | GTACGGCGAAAGCCCTAC (((.(((....))).))) | 35.9 °C | -12.5 kcal/mol
25 | GATGACGAAAGTCGAATC ((((((....)))..))) | 33 °C | -13.7 kcal/mol
26 | GTTATGGGAAACCATAAC (((((((....))))))) | 54 °C | -43.7 kcal/mol
27 | GGTGACGAAAGTCGGACC ((((((....)))..))) | 42.1 °C | -15.8 kcal/mol
28 | GCGCGGGGAAACCCGCAC (.(((((....))))).) | 53.9 °C | -8.32 kcal/mol
29 | GATCGGAGCGCCGATC ((((((....)))))) | 55 °C | -31.4 kcal/mol
30 | GGCACCGAAAGGTCAGCC ((((((....)))..))) | 49.2 °C | -24.2 kcal/mol
31 | GCTGGCCGAAAGGCAAGC (((.(((....))).))) | 68.9 °C | -25.5 kcal/mol
32 | GCAAAACGAAAGTTTGC (((.(((....)))))) | 50.8 °C | -30.6 kcal/mol
33 | GCGAATCGAAAGATCGC (((.(((....)))))) | 57.3 °C | -31.2 kcal/mol
34 | GACTCGACGAAAGTCGTC (((..(((....)))))) | 31.4 °C | -8.01 kcal/mol
35 | GCCAGGCGAAAGCCCTGC ((..(((....)))..)) | 45.1 °C | -12.4 kcal/mol
36 | GCAACGCGAAAGCAATGC (((..((....))..))) | 40.6 °C | -11.1 kcal/mol
37 | GGCAGTGGAAACACCACC ((..(((....)))..)) | 29.5 °C | -13.2 kcal/mol
38 | GAGTCCCGAAAGGGCTC (((.(((....)))))) | 59.5 °C | -25.5 kcal/mol
39 | GCACTGCGAAAGCCCTGC (((..((....))..))) | 28.8 °C | -12.5 kcal/mol
40 | GAGGAAGCGAAAGCTCTC (((..(((....)))))) | 35.4 °C | -13.7 kcal/mol
41 | GTAGATGGAAACATCTGC (.(((((....))))).) | 45.6 °C | -20.8 kcal/mol
42 | GATCCACTCTTGGATC ((((((....)))))) | 51 °C | -35.1 kcal/mol
43 | CGGGAACGGAAACGTCCG (((..(((....)))))) | 43.1 °C | -22.2 kcal/mol
44 | GTCGGGGGAAACCTCGAC ((((.((....)).)))) | 55.5 °C | -44.2 kcal/mol
45 | GATCATTTCATGATC ((((((...)))))) | 51.8 °C | -40.6 kcal/mol
46 | GATCAGTAGACTGATC ((((((....)))))) | 51.5 °C | -40.7 kcal/mol
